Laboratory results published in ChEMBL document CHEMBL4513216, “Probing the Open Global Health Chemical Diversity Library for Multistage-Active Starting Points for Next-Generation Antimalarials” (ACS Infect Dis, 2020).

Test: Toxicity liver stage against HepG2, at 10uM
Assay type: cell-based
Set-up: test concentration 10 uM, cell line HepG2-A16-CD81EGFP
Conditions: human, HepG2-A16-CD81EGFP cells; read-out: INHIBITION
Outline: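 Uninfected HepG2-A16-CD81EGFP cells, 3 × 10^3 per well, 1536-well, plated on prespotted compound at 10 μM final, parasite-free screening media added to match infected plates; puromycin 10 μM positive, DMSO 0.5% negative; run in parallel with 48 h PbLuc assay at 37 °C, 5% CO2; viability by CellTiter-Glo luminescence, normalized to controls.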

Compound | cytotoxicity at 10 µM
O=C(Cn1cccnc1=O)NCC1Cc2ccccc2O1 (centres undefined) | -4.62%
Cc1noc([C@@H]2C[C@H]3CN(Cc4scnc4C)C[C@H]3O2)n1 | -136%
O=C(C1CCCCC1)N1CCC(n2nc(-c3ccco3)ccc2=O)CC1 | -16.6%
O=C(NCCc1c[nH]cn1)c1n[nH]c2c1CCC2 | 1.67%
Cc1cnn(CC2CCCN2CC(=O)NC2CCN(C3CC3)CC2)c1 (centres undefined) | 0.109%
O=C(Nc1cc(F)ccc1OCC1CCCO1)N1CCCC1 (centres undefined) | -6.49%
CCc1nnc(CN(C)c2nc(C3CCCC3)nc3c2cnn3C)o1 | -11.3%
COc1ncc(NC(=O)Nc2cc(C)ccc2OC)cn1 | 2.76%
O[C@@H]1CC(CNCC2CC2)(COc2cccnc2)C[C@@H]1O (some centres undefined) | -2.64%
CCc1nc(CN(C)Cc2nc(-c3ccccc3Cl)oc2C)no1 | -8.83%
COCCN1CCO[C@@H]2CN(C(=O)NCc3cccnc3)CC[C@@H]2C1 | 6.65%
Cn1c(CN2CCCC2)nnc1C1CCCN(C(=O)CN2CCCC2)C1 (centres undefined) | -1.9%
COc1ccc(OC)c(NC(=O)c2nc3ccccc3n(C)c2=O)c1 | -4.71%
CCN1CCCC(c2c(-c3ccccc3)ncn2CCCO)C1 (centres undefined) | -3.41%
CC(C)(C)OC(=O)NCC1CCN(C(=O)c2cc(Cl)c[nH]2)CC1 | -3.26%
Cc1noc(Cl)c1CC(=O)NCCOc1ccc(F)cc1F | -2.64%
O=S(=O)(c1ccc2c(c1)CCC2)N1CCCC(Cn2cncn2)C1 (centres undefined) | 4.19%
CN(C)C1CCCN(C(=O)c2ccc3sc4c(c3c2)CCNC4=O)CC1 (centres undefined) | -8.58%
COC1CCN(C(=O)c2nn(-c3ccc(C(C)C)cc3)cc2O)CC1 | -42.9%
CCOCC1CN(C(=O)Cc2cccs2)Cc2ccnn2C1 (centres undefined) | -78.7%
Cc1cc(CN2CCN(C(=O)c3sccc3C3CC3)CC2)on1 | 4.69%
Clc1ccccc1CN1CCc2nc(C3CCCNC3)ncc2C1 (centres undefined) | -19.7%

Compound | cytotoxicity at 10 µM
N#Cc1ccc(NC2CCN(c3ncccn3)CC2)cc1Cl | 8.8%
CC(=O)Nc1nc(C(=O)NCCOc2ccccc2)cs1 | 6.11%
CC1CCN(C(=O)[C@H]2C[C@@H]3CCN(CC4CCOCC4)C[C@H]3O2)CC1 | 5.35%
C[C@@H]1CN(c2nc3c(cc2C(N)=O)CCC3)CC[C@@]1(O)C1CCC1 | 0.186%
CCCC(=O)N1CCC(Nc2ncc(Br)cn2)CC1 | -8.69%
Cc1nc(CC(=O)N2CCN(C(C)c3ccccc3F)CC2)cs1 (centres undefined) | 2.58%
CCC(N)C(=O)N1CCC(OCc2ccc(Cl)c(Cl)c2)CC1 (centres undefined) | -12%
COCc1nn(C)c2c1CN(C(=O)c1ccno1)CC2 | 12.7%
Cc1cn(CC(=O)NC2CCN(CC3CC3)CC2)c2ccccc12 | 0.951%
COCCN1C(=O)CC[C@@H]2[C@H]1CCN2C(=O)C1CCOCC1 | 9.67%
COCc1nc(N(C)C)ncc1C(=O)NC(C)c1ccccc1 (centres undefined) | 6.03%
CN(C)Cc1cnn(-c2ccccc2C(=O)NCCC2CCCN2C)c1 (centres undefined) | 8.18%
O[C@H]1CCN(CC2CCOC2)[C@H]1Cc1ccncc1 (some centres undefined) | -2.32%
O=C(NCc1ccco1)N1CCN(Cc2ccc3c(c2)CCO3)CC1 | -2.83%
O=C(NCc1cccc(F)c1)N1CCc2ncnc(NC3CC3)c2CC1 | -105%
Cc1cc(C(=O)N2C[C@@H]3OCCN(CCN4CCCC4)[C@@H]3C2)c(C)o1 | -74.8%
CCCC(C#N)NC(=O)COC1CCCCC1 (centres undefined) | 8.71%
COc1ccc2c(OCC(=O)NCC(F)(F)F)ccnc2c1 | -3.88%
COc1cccc(CNC(=O)c2cc(C)nc(N3CCCCC3)n2)c1 | 20%
Cn1ccnc(Nc2ccc3c(c2)CCN3C(=O)c2cccnc2)c1=O | -55%
O=C(NCCN1CCOCC1)NCc1cccnc1-n1cccn1 | -2.22%
Cc1nn(C)c(C)c1C1CCCN1Cc1nc(C)c2ccccc2n1 (centres undefined) | -3.9%

Compound | cytotoxicity at 10 µM
CC(=O)c1cccc(CN2CC(Oc3ccccc3C)C2)c1 | -4.16%
COCCNc1cc(C2CCCNC2)ccn1 (centres undefined) | -7.17%
COCCCS(=O)(=O)N1CCN(Cc2cccn2C)CC1 | -9.53%
CNC(=O)[C@@H]1C[C@H]2CN(C(=O)c3ccccn3)C[C@H]2N1C(C)C | 7.45%
O=C(NCCc1ccccc1F)NCC(O)c1cccc(F)c1 (centres undefined) | -6.23%
O=C(c1cc(-c2cccnc2)[nH]n1)N1CCCC(c2cnccn2)C1 (centres undefined) | 6.21%
Nc1ncncc1-c1noc([C@@H]2CCCN2Cc2cccnc2)n1 | -7.29%
Cc1cc(NC(=O)NCC(c2ccc(C)o2)N2CCOCC2)n(C)n1 (centres undefined) | -32.5%
Cc1nc(-c2cc(C(=O)N3CCCN(C)CC3)c3ccccn23)cn1C | 5.59%
COC(=O)C(C)(C)NC(=O)c1scnc1Cl | -2.31%
COc1ccc(CC(=O)N2CC[C@@]3(O)CCNC[C@H]3C2)c(OC)c1 | 4.26%
CC(C)(C)c1nnc(CNc2c(F)cccc2-n2cccn2)o1 | -8.25%
Cc1ccccc1C1CCN(CCn2cc(-c3cccc(O)c3)nn2)C1 (centres undefined) | 18.2%
Cc1ccc(CN2CC(C(=O)NCC3CC3)C3(CCOCC3)C2)s1 (centres undefined) | -3.66%
COC(=O)c1cc(CN2CCC(c3noc(C)n3)CC2)c(C)s1 | -7.12%
COc1ccc(NC(=O)N2CCC3(CC2)NC(=O)CC3C(=O)O)c(C)c1 (centres undefined) | -7.34%
Cn1cc(CNC2CCc3ncnn3C2)c(-c2ccncc2)n1 (centres undefined) | -8.55%
Cc1ccc(F)cc1C(=O)N1C[C@@H](CN2CCOCC2)[C@@H](CO)C1 | -6.2%
COc1ccc(S(=O)(=O)NCCC(O)c2cccs2)c(C)c1 (centres undefined) | -1.13%
CSCC(=O)Nc1ncn(Cc2cccc(Br)c2)n1 | -12%
CC(C)(C)c1n[nH]c(C2CN(Cc3nnc(C4CCC4)o3)CCO2)n1 (centres undefined) | -8.24%
O=C(Nc1cccc(C2SCCS2)c1)C1CCCN1c1nccs1 (centres undefined) | -10.1%

Compound | cytotoxicity at 10 µM
CCCc1cc(NC(=O)c2ccc(Cl)c(N3CCNC3=O)c2)n[nH]1 | -4.55%
O=C(c1cc(-c2cn[nH]c2)nc2ccc(F)cc12)N1CCSCC1 | -0.0178%
COc1ccc(C2CC(=O)NCc3nc4ccccn4c32)cn1 (centres undefined) | -3.95%
CCn1c(Nc2ccccc2OC)nc2c(C)nn(C)c2c1=O | 15.8%
CC(C(=O)Nc1ccccn1)n1ccc(C(F)(F)F)n1 (centres undefined) | 2.74%
O=C(NC1CC1)[C@@H]1C[C@@H]2CCN(Cc3ccoc3)C[C@@H]2O1 | -103%
Cc1noc(C)c1CNCC1COCc2c(-c3ccsc3)nnn2C1 (centres undefined) | 5.74%
Cc1cccc(=O)n1CCC(=O)N(C)Cc1cccc2ncccc12 | 0.66%
CCc1nnc2n1CC(CNCc1ccncc1)CC2 (centres undefined) | -15.1%
CN(C)c1nc2c(c(N3CCCC4(CC3)CNC(=O)O4)n1)CCCC2 (centres undefined) | -1.07%
Cc1cnc(C)c(N2CCCC(CO)(Cc3cccc(Cl)c3)C2)n1 (centres undefined) | 7.78%
CC(=O)N1C[C@@H]2CN(S(=O)(=O)C3CC3)CCO[C@@H]2C1 | -107%
COc1ccccc1OCC(=O)NS(=O)(=O)c1ccc(C)s1 | -12.7%
Cc1cccc(C(=O)N2CCCC2)c1NCC(=O)NC1(C#N)CCCC1 | -11.5%
Cc1nnsc1C(=O)NCc1nn(C2CCCC2)c2c1CCCC2 | -0.543%
O=C([C@H]1C[C@H]2OCC[C@H]2N(CC2CC2)C1)N1CCCCO1 | -69.2%
Cn1cc(NC(=O)N2CCCC2c2ccccn2)ccc1=O (centres undefined) | -3.83%
CC(C)Nc1nc(N2CCCC2)nc2c1CN(C)CC2 | -0.376%
Cc1c(CCC(=O)N2CCCC2c2ccnc(N(C)C)c2)cnn1C (centres undefined) | 0.469%
Cc1ccc(N2CC[C@@H](NC(=O)c3cnccn3)[C@H](O)C2)nn1 | -6.79%
CCSCC(C)NCc1nn(C)c2ccc(C)cc12 (centres undefined) | 1.71%
Cc1ccccc1CNC(C)c1ccc(OCC(=O)NC2CC2)cc1 (centres undefined) | -6.97%

Compound | cytotoxicity at 10 µM
CN1CCN(c2ccncc2S(=O)(=O)N2CCCCC2)CC1 | -6.84%
Cc1cc(-n2c(C)cn(CN(C)C3CCS(=O)(=O)C3)c2=O)no1 (centres undefined) | -0.872%
COc1ccc2nnc(CCCC(=O)NCCc3ccccn3)n2n1 | -9.49%
COc1ccc(N2CCN(C(=O)COc3c(C)occc3=O)CC2)cc1 | -2.67%
CC(C)(C)c1cc(CNC(=O)c2cc(COc3ccccc3)[nH]n2)[nH]n1 | 8.28%
CNC(=O)Cc1noc(-c2cc3c(s2)CCCCCC3)n1 | 3.76%
CNC(=O)c1nc2c(s1)CCN(C(=O)c1cccnc1)CC2 | 6%
N#Cc1ccc(OCC(O)CN2CCC(Cn3cccn3)CC2)cc1 (centres undefined) | -0.775%
Cc1cc(C)n2nc(CC(=O)N[C@H]3C[C@H]4CN(C)CCN4C3)nc2n1 | -2.9%
O=C(N[C@@H]1CCC[C@@H](N2CCOCC2)[C@@H]1O)c1cnn2cccnc12 | -21.9%
COc1cccc(SCC(=O)N2CCCC(N3CCCC3=O)C2)c1 (centres undefined) | 6.16%
CCN(C)c1ncnc2c1CCN(Cc1ccsc1)CC2 | 1.69%
CCN1CCN(C(=O)c2cccn2Cc2ccccc2)CC1 | -12.3%
CCCC(=O)NC(C)c1nnc2n1CCC2 (centres undefined) | -0.645%
c1ccc2c(NC3CCc4ncnn4C3)ncnc2c1 (centres undefined) | 7.21%
Cc1c(CCC(=O)Nc2ccc(Cl)cn2)cnn1C | 0.678%
NCC1(c2cccc(C(F)(F)F)c2)CCCC1 | -5.7%
CN(C)C(=O)c1cc2ncc(C(=O)NC3CCCC3)cc2n1C | -2.63%
O=C(C1CCCO1)N1C[C@@H]2CCN(c3cnccn3)C[C@@H]2C1 (some centres undefined) | -0.832%
Cn1cccc1C(=O)N1CCc2c(CNS(C)(=O)=O)cncc2C1 | 4.68%
CN(C)Cc1cccc(C(=O)N2CCCC(n3cncn3)C2)c1 (centres undefined) | -5.87%
